In data set [1] the test system is Mus musculus. Put plainly: Cardiovascular activity in anesthetized mouse assessed as decrease in blood pressure at 1.4 uM/kg, iv relative to control. The data set is classed as functional, organism-based. In short, it runs like this: (§1)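 Mice under 1.5% isoflurane, body temperature held at 36 °C on a heating pad. Aorta cannulated via the right carotid artery with a 1.2F PV loop catheter to record arterial pressure and heart rate continuously. Peptide given systemically through the right internal jugular vein.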

Data set [2] concerns Mus musculus. Put plainly: Cardiotoxicity in anesthetized mouse assessed as induction of tachycardia at 1.4 uM/kg, iv relative to control. The data set is classed as toxicity, organism-based. The following applies: in vivo, 1.4 µmol/kg. In short, it runs like this:
as §1

Data set [3] addresses T1, Neprilysin (Homo sapiens, UniProt P08473). Kind of data set: Drug metabolism assessed as recombinant human NEP-medited peptide proteolysis at 1 mM up to 72 hrs by LC-MS analysis. The data set is classed as ADME. Particulars: 1000 µM. The method in brief: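 Recombinant human NEP, 3.1 nM final in 100 mM Tris, 100 mM NaCl, 10 μM ZnCl2, pH 7.5, preincubated 10 min at 37 °C. Then 5 μL of 1 mM peptide stock and dansyl-YVG internal standard added; incubated at 37 °C for up to 72 h. Extracted-ion LC−MS ratio of parent to standard compared with 0 h and converted to percent cleaved.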

Data set [4] deals with T1, Neprilysin. Put plainly: Drug degradation in human plasma assessed as NEP-mediated degradation by measuring amount of apelin remaining after 60 mins by RP-HPLC analysis. Particulars: 1 h. The data set is classed as ADME. In short, it runs like this:
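Human plasma (20 μL) prewarmed to 37 °C, then 5 μL of 400 μM peptide added and incubated for set times; done in triplicate. Quenched with 10% aqueous TFA, dansyl-YVG internal standard added, and peptides recovered on a C18 spin column with 40% acetonitrile/0.1% TFA. Analysed by C18 RP-HPLC; peptide/standard peak-area ratio compared with the 0 min ratio.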

Data set [5] concerns Heart. Kind of data set: Cardioprotective activity against Langendorff isolated mouse heart ischemia-reperfusion model assessed as minimum derivative change in diastolic pressure over time at 1 uM administered for 10 mins during start of 40 mins reperfusion period post 30 mins ischemic induction. The data set is classed as functional, tissue-based. The method in brief: (§2)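 Mouse hearts (heparinized, isoflurane 1.5−2%) excised and Langendorff-perfused at constant 80 mmHg with modified Krebs−Henseleit buffer, 37 °C, 95% O2/5% CO2, pH 7.4. After 10 min baseline, 30 min global ischemia, then 40 min reperfusion. Peptide at 1 μM given for the first 10 min of reperfusion, with saline sham and native apelin-17 as controls. Left ventricular function recorded continuously.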

The test system of data set [6] is Heart. Put plainly: Cardioprotective activity against Langendorff isolated mouse heart ischemia-reperfusion model assessed as improvement in LVDP at 1 uM administered for 10 mins during start of 40 mins reperfusion period post 30 mins ischemic induction. The data set is classed as functional, tissue-based. The method in brief:
as §2

For data set [7], the system named is Heart. Kind of data set: Cardioprotective activity against Langendorff isolated mouse heart ischemia-reperfusion model assessed as improvement in RPP at 1 uM administered for 10 mins during start of 40 mins reperfusion period post 30 mins ischemic induction. The data set is classed as functional, tissue-based. The method in brief:
as §2

The target in data set [8] is T1, Neprilysin. Put plainly: Inhibition of recombinant human NEP using pyr-1-apelin-13 as substrate assessed as peptide degradation at 1 mM preincubated for 10 mins followed by substrate addition measured after 72 hrs by LC-MS analysis. The following applies: 1000 µM. The method in brief:
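Recombinant human NEP, 3.1 nM in Tris/NaCl/10 μM ZnCl2 buffer, pH 7.5, preincubated 10 min at 37 °C with 5 μL of 1 mM analogue stock (equimolar to substrate) plus dansyl-YVG standard. Then 5 μL of 1 mM pyr-1-apelin-13 added. Aliquots taken at 0, 1, 4, 24 and 72 h and analysed by LC−MS; duplicate per time point.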

Data set [9] relates to Heart. Kind of data set: Cardioprotective activity against Langendorff isolated mouse heart ischemia-reperfusion model assessed as maximum derivative change in systolic pressure over time at 1 uM administered for 10 mins during start of 40 mins reperfusion period post 30 mins ischemic induction. The data set is classed as functional, tissue-based. In short, it runs like this: as §2

Each structure is given as a SMILES string. Activity calls are given as the source filed them. The calls are words filed in the database; no cut-off is given here. Starred links: 1 amine or outer side, 2 acyl side, 3 side chain; linkers in the order of their positions; H or OH if unused. Non-standard residues stand in square brackets, D forms with d. Residues, ends and D or L forms follow the SMILES beside them. Phe(4-Br) = N[C@@H](Cc1ccc(Br)cc1)C(=O)O; azaLeu = CC(C)CN(N[*:1])C(=O)[*:2]; αMeR = C[C@](N)(CCCNC(=N)N)C(=O)O; αMeL = CC(C)C[C@](C)(N)C(=O)O; Nle = CCCC[C@H](N)C(=O)O; Aib = CC(C)(N)C(=O)O

T1 sequence (P08473 whole entry): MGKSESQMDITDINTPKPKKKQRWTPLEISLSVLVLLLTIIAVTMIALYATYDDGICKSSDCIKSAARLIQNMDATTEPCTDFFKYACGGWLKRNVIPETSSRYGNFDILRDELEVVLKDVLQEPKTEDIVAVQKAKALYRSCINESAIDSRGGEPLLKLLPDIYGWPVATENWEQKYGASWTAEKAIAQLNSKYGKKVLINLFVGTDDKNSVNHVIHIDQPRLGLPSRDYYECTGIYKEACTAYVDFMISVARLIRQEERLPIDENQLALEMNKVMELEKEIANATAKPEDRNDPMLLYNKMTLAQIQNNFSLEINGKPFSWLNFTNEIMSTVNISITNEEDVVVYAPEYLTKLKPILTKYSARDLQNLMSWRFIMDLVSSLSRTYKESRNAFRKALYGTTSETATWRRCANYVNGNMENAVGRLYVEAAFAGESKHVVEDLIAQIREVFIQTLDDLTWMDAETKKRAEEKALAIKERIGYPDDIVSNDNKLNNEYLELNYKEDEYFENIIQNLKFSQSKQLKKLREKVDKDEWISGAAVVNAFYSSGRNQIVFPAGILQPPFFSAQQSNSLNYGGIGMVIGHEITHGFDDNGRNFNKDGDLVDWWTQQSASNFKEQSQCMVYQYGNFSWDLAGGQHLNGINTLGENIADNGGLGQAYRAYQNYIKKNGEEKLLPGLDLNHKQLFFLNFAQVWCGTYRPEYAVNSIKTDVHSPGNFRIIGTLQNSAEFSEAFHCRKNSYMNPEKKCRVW

In the case of `CCCC[C@H](NC(=O)[C@@H]1CCCN1C(=O)CNC(=O)[C@H](CCCCN)NC(=O)[C@H](Cc1c[nH]cn1)NC(=O)[C@H](CO)NC(=O)[C@H](CC(C)C)NC(=O)[C@H](CCCNC(=N)N)NC(=O)[C@@H]1CCCN1C(=O)[C@H](CCCNC(=N)N)NC(=O)[C@H](CCC(N)=O)NC(=O)[C@H](CCCNC(=N)N)NC(=O)[C@H](CCCNC(=N)N)NC(=O)[C@H](Cc1ccccc1)NC(=O)[C@@H](N)CCCCN)C(=O)NC(C)(C)C(=O)N[C@@H](Cc1ccc(Br)cc1)C(=O)O` (H-KFRRQRPRLSHKGP[Nle][Aib][Phe(4-Br)]-OH), the result in the data set on Mus musculus [1] was Active. Further, the Activity result with Mus musculus [2] was “Toxic”. The Drug metabolism result on Neprilysin [3] was “Metabolite_Detected”. The Drug degradation on Neprilysin [4] is on record as 35%.

Consider `CCCC[C@H](NC(=O)[C@@H]1CCCN1C(=O)CNC(=O)[C@H](CCCCN)NC(=O)[C@H](Cc1c[nH]cn1)NC(=O)[C@H](CO)NC(=O)N(CC(C)C)NC(=O)[C@H](CCCNC(=N)N)NC(=O)[C@@H]1CCCN1C(=O)[C@H](CCCNC(=N)N)NC(=O)[C@H](CCC(N)=O)NC(=O)[C@H](CCCNC(=N)N)NC(=O)[C@H](CCCNC(=N)N)NC(=O)[C@H](Cc1ccccc1)NC(=O)[C@@H](N)CCCCN)C(=O)NC(C)(C)C(=O)N[C@@H](Cc1ccc(Br)cc1)C(=O)O` (H-KFRRQRPR[azaLeu]SHKGP[Nle][Aib][Phe(4-Br)]-OH), for which the outcome with Mus musculus [1], in the data set on Heart [5], in the data set with Heart [6], in the data set on Heart [7] and with Heart [9] was Active. Further, the Activity entry in the data set on Mus musculus [2] is on record as “Toxic”. For the same compound, the Drug metabolism entry on Neprilysin [3] is recorded as “Metabolite_Notdetected”. In addition, the Drug degradation at Neprilysin [4] is reported as 68%. The “inhibition (INH)” value at Neprilysin [8] is reported as “Not Active”.

Turning to `CCCC[C@H](NC(=O)[C@@H]1CCCN1C(=O)CNC(=O)[C@H](CCCCN)NC(=O)[C@H](Cc1c[nH]cn1)NC(=O)[C@H](CO)NC(=O)[C@@H](CC(C)C)NC(=O)[C@H](CCCNC(=N)N)NC(=O)[C@@H]1CCCN1C(=O)[C@H](CCCNC(=N)N)NC(=O)[C@H](CCC(N)=O)NC(=O)[C@H](CCCNC(=N)N)NC(=O)[C@H](CCCNC(=N)N)NC(=O)[C@H](Cc1ccccc1)NC(=O)[C@@H](N)CCCCN)C(=O)NC(C)(C)C(=O)N[C@@H](Cc1ccc(Br)cc1)C(=O)O` (H-KFRRQRPR[dL]SHKGP[Nle][Aib][Phe(4-Br)]-OH), in the data set with Mus musculus [2], the Activity result was “Toxic”. Moreover, the Drug metabolism result on Neprilysin [3] is listed as “Metabolite_Notdetected”. In addition, the Drug degradation at Neprilysin [4] came out at 80%. The “inhibition (INH)” value at Neprilysin [8] is on record as “Not Active”.

On to `CCCC[C@H](NC(=O)[C@@H]1CCCN1C(=O)CNC(=O)[C@H](CCCCN)NC(=O)[C@H](Cc1c[nH]cn1)NC(=O)[C@H](CO)NC(=O)[C@](C)(CC(C)C)NC(=O)[C@H](CCCNC(=N)N)NC(=O)[C@@H]1CCCN1C(=O)[C@H](CCCNC(=N)N)NC(=O)[C@H](CCC(N)=O)NC(=O)[C@H](CCCNC(=N)N)NC(=O)[C@H](CCCNC(=N)N)NC(=O)[C@H](Cc1ccccc1)NC(=O)[C@@H](N)CCCCN)C(=O)NC(C)(C)C(=O)N[C@@H](Cc1ccc(Br)cc1)C(=O)O` (H-KFRRQRPR[αMeL]SHKGP[Nle][Aib][Phe(4-Br)]-OH), for which the Activity entry in the data set on Mus musculus [2] was “Toxic”. Further, the Drug metabolism entry at Neprilysin [3] was “Metabolite_Notdetected”. In addition, at Neprilysin [4], the Drug degradation came out at 48%. For the same compound, the “inhibition (INH)” value at Neprilysin [8] is “Not Active”.

`CSCC[C@H](NC(=O)[C@@H]1CCCN1C(=O)CNC(=O)[C@H](CCCCN)NC(=O)[C@H](Cc1cnc[nH]1)NC(=O)[C@H](CO)NC(=O)[C@H](CC(C)C)NC(=O)[C@H](CCCNC(=N)N)NC(=O)[C@@H]1CCCN1C(=O)[C@H](CCCNC(=N)N)NC(=O)[C@@H]1CCC(=O)N1)C(=O)N1CCC[C@H]1C(=O)N[C@@H](Cc1ccccc1)C(=O)O`: the Drug metabolism result at Neprilysin [3] was “Metabolite_Detected”. For the same compound, on Neprilysin [4], the Drug degradation is recorded as 12%.

For the compound `CCCC[C@H](NC(=O)[C@@H]1CCCN1C(=O)CNC(=O)[C@H](CCCCN)NC(=O)[C@H](Cc1c[nH]cn1)NC(=O)[C@H](CO)NC(=O)[C@@H](CC(C)C)NC(=O)[C@H](CCCNC(=N)N)NC(=O)[C@@H]1CCCN1C(=O)[C@H](CCCNC(=N)N)NC(=O)[C@@H]1CCC(=O)N1)C(=O)NC(C)(C)C(=O)N[C@@H](Cc1ccc(Br)cc1)C(=O)O`, the result with Mus musculus [1] was inactive. Also, at Neprilysin [3], the Drug metabolism entry is on record as “Metabolite_Notdetected”. In addition, the Drug degradation at Neprilysin [4] was 22%. In addition, at Neprilysin [8], the “inhibition (INH)” value was “Not Active”.

On to `CCCC[C@H](NC(=O)[C@@H]1CCCN1C(=O)CNC(=O)[C@H](CCCCN)NC(=O)[C@H](Cc1c[nH]cn1)NC(=O)[C@H](CO)NC(=O)[C@H](CC(C)C)NC(=O)[C@](C)(CCCNC(=N)N)NC(=O)[C@@H]1CCCN1C(=O)[C@H](CCCNC(=N)N)NC(=O)[C@H](CCC(N)=O)NC(=O)[C@H](CCCNC(=N)N)NC(=O)[C@H](CCCNC(=N)N)NC(=O)[C@H](Cc1ccccc1)NC(=O)[C@@H](N)CCCCN)C(=O)NC(C)(C)C(=O)N[C@@H](Cc1ccc(Br)cc1)C(=O)O` (H-KFRRQRP[αMeR]LSHKGP[Nle][Aib][Phe(4-Br)]-OH), for which the Activity entry in the data set on Mus musculus [2] is recorded as “Toxic”. Also, the Drug metabolism entry on Neprilysin [3] is “Metabolite_Notdetected”. In addition, the Drug degradation on Neprilysin [4] is recorded as 55%. Further, at Neprilysin [8], the “inhibition (INH)” value is “Not Active”.

For the compound `CCCC[C@H](NC(=O)[C@@H]1CCCN1C(=O)CNC(=O)[C@H](CCCCN)NC(=O)[C@H](Cc1c[nH]cn1)NC(=O)[C@H](CO)NC(=O)[C@H](CC(C)C)NC(=O)[C@](C)(CCCNC(=N)N)NC(=O)[C@@H]1CCCN1C(=O)[C@H](CCCNC(=N)N)NC(=O)[C@@H]1CCC(=O)N1)C(=O)NC(C)(C)C(=O)N[C@@H](Cc1ccc(Br)cc1)C(=O)O`, at Neprilysin [3], the Drug metabolism result is “Metabolite_Notdetected”. The Drug degradation on Neprilysin [4] amounted to 62%. In addition, the “inhibition (INH)” value on Neprilysin [8] was “Not Active”.

For `CSCC[C@H](NC(=O)[C@@H]1CCCN1C(=O)CNC(=O)[C@H](CCCCN)NC(=O)[C@H](Cc1cnc[nH]1)NC(=O)[C@H](CO)NC(=O)[C@H](CC(C)C)NC(=O)[C@H](CCCNC(=N)N)NC(=O)[C@@H]1CCCN1C(=O)[C@H](CCCNC(=N)N)NC(=O)[C@H](CCC(N)=O)NC(=O)[C@H](CCCNC(=N)N)NC(=O)[C@H](CCCNC(=N)N)NC(=O)[C@H](Cc1ccccc1)NC(=O)[C@@H](N)CCCCN)C(=O)N1CCC[C@H]1C(=O)N[C@@H](Cc1ccccc1)C(=O)O`, the outcome in the data set with Mus musculus [1], in the data set on Heart [5], with Heart [6], with Heart [7] and in the data set on Heart [9] was Active. The Activity result with Mus musculus [2] is “Toxic”. Also, at Neprilysin [3], the Drug metabolism entry is recorded as “Metabolite_Detected”. Moreover, the Drug degradation at Neprilysin [4] was determined as 39%.

For the compound `CCCC[C@H](NC(=O)[C@@H]1CCCN1C(=O)CNC(=O)[C@H](CCCCN)NC(=O)[C@H](Cc1c[nH]cn1)NC(=O)[C@H](CO)NC(=O)N(CC(C)C)NC(=O)[C@H](CCCNC(=N)N)NC(=O)[C@@H]1CCCN1C(=O)[C@H](CCCNC(=N)N)NC(=O)[C@@H]1CCC(=O)N1)C(=O)NC(C)(C)C(=O)N[C@@H](Cc1ccc(Br)cc1)C(=O)O`, the outcome in the data set with Heart [5], in the data set on Heart [6], in the data set on Heart [7] and in the data set with Heart [9] was inactive. Further, the Drug metabolism result on Neprilysin [3] is on record as “Metabolite_Notdetected”. In addition, the Drug degradation at Neprilysin [4] is 2%. The “inhibition (INH)” value at Neprilysin [8] is “Not Active”.

The values above are taken from ChEMBL document CHEMBL4038314, “Synthetic Modification within the "RPRL" Region of Apelin Peptides: Impact on Cardiovascular Activity and Stability to Neprilysin and Plasma Degradation” (J Med Chem, 2017).
